# In ChEMBL document CHEMBL1921751, “Discovery of small molecules that enhance astrocyte differentiation in rat fetal neural stem cells” (Bioorg Med Chem Lett, 2011):
# Active and inactive are the calls of the source. The rule behind the calls is not given here.
# Assays:
# [1] = tested on: NSC; assay: Induction of Sprague-Dawley rat embryonic cortex NSC differentiation assessed as GFAP-positive cells at 5 uM after 4 days by immunocytochemistry analysis relative to control; format: functional
# How it was run: (§1)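 E14 rat cortical NSCs were grown as neurospheres, dissociated and plated on poly-D-lysine in growth-factor-free medium with 2% B27. They received 5 µM compound or 0.05% DMSO at 37 °C, 5% CO2, for 4 days. Cells were fixed in 4% PFA, stained with anti-GFAP or TuJ1 plus Cy3 secondary, and DAPI-counterstained. Positive/DAPI cells in random fields were normalised to control; mean±SEM, n=6, t-test.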
# [2] = tested on: NSC; assay: Induction of Sprague-Dawley rat embryonic cortex NSC differentiation assessed as TuJ1-positive cells at 5 uM after 4 days by immunocytochemistry analysis; format: functional, cell-based; how it was run: as §1
# [3] = tested on: NSC; assay: Induction of S100 mRNA expression in Sprague-Dawley rat embryonic cortex NSC at 5 uM after 1 day by RT-PCR analysis relative to control; format: functional
# How it was run: (§2)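 First-strand cDNA was made from 2 µg total RNA using oligo(dT) primers and RevertAid reverse transcriptase. PCR ran 94 °C 5 min, then 26 cycles of 94 °C, 55–58 °C and 72 °C (0.5 min each), with a final 72 °C extension for 10 min.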
# [4] = tested on: NSC; assay: Induction of GFAP mRNA expression in Sprague-Dawley rat embryonic cortex NSC at 5 uM after 1 day by RT-PCR analysis relative to control; format: functional; how it was run: as §2
# [5] = tested on: NSC; assay: Induction of beta3 tubulin mRNA expression in Sprague-Dawley rat embryonic cortex NSC at 5 uM after 1 day by RT-PCR analysis; format: functional, cell-based; how it was run: as §2
# [6] = tested on: NSC; assay: Cytotoxicity against Sprague-Dawley rat embryonic cortex NSC assessed as changes in morphology at 5 uM after 4 days by microscopic analysis; format: cell-based; conditions: 96 h
# [7] = tested on: NSC; assay: Cytotoxicity against Sprague-Dawley rat embryonic cortex NSC assessed as reduction in nuclei count at 5 uM after 4 days using DAPI staining by fluorescent microscopic analysis; format: cell-based; conditions: 96 h
SMILES,Activity [1],Activity [2],Activity [3],Activity [4],Activity [5],fold change (FC) [1],fold change (FC) [3],fold change (FC) [4],Activity [6],Activity [7]
O=C(NC(c1ccc(F)cc1)c1nnc(-c2ccccc2)o1)c1ccccc1 (configuration not stated),Active,inactive,Active,Active,inactive,–,–,–,–,–
O=C(Cc1ccccc1)NC(c1ccc(F)cc1)c1nnc(-c2ccccc2)o1 (configuration not stated),–,inactive,–,–,inactive,2,2,2,–,–
O=C(Cc1ccccc1)NC(c1ccccc1)c1nnc(-c2ccccc2)o1 (configuration not stated),–,inactive,–,–,inactive,2,2,2,Non-toxic,Non-toxic
CC(C)(C)OC(=O)NC(c1ccc(F)cc1)c1nnc(-c2ccccc2)o1 (configuration not stated),Active,inactive,Active,Active,inactive,–,–,–,–,–
O=S(=O)(NC(c1ccc(F)cc1)c1nnc(-c2ccccc2)o1)c1ccccc1 (configuration not stated),Active,inactive,Active,Active,inactive,–,–,–,–,–
O=S(=O)(Cc1ccccc1)NC(c1ccc(F)cc1)c1nnc(-c2ccccc2)o1 (configuration not stated),Active,inactive,Active,Active,inactive,–,–,–,–,–
